Holding throughout (type): functional
One test concerns Vibrio parahaemolyticus. As to the kind of experiment: Antimicrobial activity against Vibrio parahaemolyticus ATCC 33844 assessed as growth inhibition rate at 247 mg/l after 72 hr by spectrophotometry. To be noted: ATCC 33844, 72 h, read-out: GI.
Test [1] concerns Bacillus cereus. Nature of the test: Antimicrobial activity against Bacillus cereus ATCC 11778 assessed as growth inhibition rate at 43 mg/l after 72 hr by spectrophotometry. To be noted: ATCC 11778, 72 h, read-out: GI. Summed up: (§1)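 Pure volatile compounds (purity >95%; one at 90%) were tested against B. cereus ATCC 11778. The strain was grown at 30 °C in nutrient broth for 24 h, then subcultured for 18 h. Optical density was read in a Bioscreen C every 24 h for 72 h, with 10% Tween 80 as the control.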

The subject of test [2] is Bacillus cereus. As to the kind of experiment: Antimicrobial activity against Bacillus cereus ATCC 11778 assessed as growth inhibition rate at 247 mg/l after 72 hr by spectrophotometry. The settings on record: ATCC 11778, 72 h, read-out: GI. An outline of the steps:
as §1

A further test deals with Listeria monocytogenes. Nature of the test: Antimicrobial activity against Listeria monocytogenes ATCC 19111 assessed as growth inhibition rate at 6.12 mg/l after 72 hr by spectrophotometry. The settings on record: ATCC 19111, 72 h, read-out: GI. Summed up: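 L. monocytogenes was grown at 30 °C in tryptic soy broth, subcultured for 18 h, and exposed to pure volatile compounds (>95% purity). Growth was followed by Bioscreen C optical density every 24 h for 72 h against a 10% Tween 80 control.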

Another test deals with Staphylococcus aureus. As to the kind of experiment: Antimicrobial activity against Staphylococcus aureus ATCC 25923 assessed as growth inhibition rate at 247 mg/l after 72 hr by spectrophotometry. The settings on record: ATCC 25923, 72 h, read-out: GI.
For another test, the system named is Escherichia coli. As to the kind of experiment: Antimicrobial activity against Escherichia coli O157:H7 ATCC 43894 assessed as growth inhibition rate at 61.12 mg/l after 72 hr by spectrophotometry. To be noted: O157:H7 ATCC 43894, 72 h, read-out: GI. Summed up: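 Authentic volatiles (>95% purity; 2,4-heptadienal 90%) tested against 18 h subcultures. Growth media: E. coli O157:H7 and S. aureus in tryptic soy broth at 37 °C; L. monocytogenes in tryptic soy broth at 30 °C; V. parahaemolyticus in tryptic soy broth + 3% NaCl at 37 °C; S. typhimurium in nutrient broth at 30 °C. Bioscreen C OD every 24 h for 72 h versus 10% Tween 80 control.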

Test [3] deals with Bacillus cereus. Nature of the test: Antimicrobial activity against Bacillus cereus ATCC 11778 assessed as growth inhibition rate at 6.12 mg/l after 72 hr by spectrophotometry. The settings on record: ATCC 11778, 72 h, read-out: GI. An outline of the steps:
as §1

The subject of another test is Salmonella typhimurium. Nature of the test: Antimicrobial activity against Salmonella enterica subsp. enterica serovar Typhimurium ATCC 14028 assessed as growth inhibition rate at 215.04 mg/l after 72 hr by spectrophotometry. To be noted: ATCC 14028, 72 h, read-out: GI. Summed up:
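Salmonella Typhimurium ATCC 14028 grown in nutrient broth at 30 °C, precultured 24 h, then subcultured 1:100 for 18 h before testing. Single volatile compounds (>95% pure) were added. OD was read every 24 h over 72 h in a Bioscreen C, with 10% Tween 80 as the comparison control.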

For test [4], the system named is Bacillus cereus. Nature of the test: Antimicrobial activity against Bacillus cereus ATCC 11778 assessed as growth inhibition rate at 215.04 mg/l after 72 hr by spectrophotometry. To be noted: ATCC 11778, 72 h, read-out: GI. Summed up: as §1

This passage reports inhibition of growth results from ChEMBL document CHEMBL3046951, “Volatile constituents from the leaves of Callicarpa japonica Thunb. and their antibacterial activities” (2004).

For `CCC/C=C/C=O`, the inhibition of growth at 247 µg/mL worked out at 100% in the test with Vibrio parahaemolyticus, 98.8% in the test with Bacillus cereus [2] and 100% with Staphylococcus aureus. Also, in the test with Bacillus cereus [1], the inhibition of growth at 43 µg/mL came to 91.8%. In addition, the inhibition of growth at 6.12 µg/mL in the test with Listeria monocytogenes was 31%; in the test on Bacillus cereus [3] it was 90.5%. In addition, the inhibition of growth at 61.12 µg/mL in the test on Escherichia coli was determined as 47.5%. For the same compound, the inhibition of growth at 215.04 µg/mL in the test on Salmonella typhimurium is 99.4%; in the test on Bacillus cereus [4] it was 100%.
